Reference: ChEMBL document CHEMBL3992561, “Synthesis of 1,3,5-trisubstituted pyrazolines as potential antimalarial and antimicrobial agents” (Bioorg Med Chem, 2017)
Values after ≈ are worked out from the molar mass of the structure shown.

What was measured:
[1] = tested on: Escherichia coli; experiment: Antibacterial activity against Escherichia coli MTCC 51 after 24 hrs by broth microdilution method; assay type: functional; settings: MTCC 51, 24 h
In short: (§1)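 Broth microdilution per NCCLS in Mueller-Hinton broth, inoculum 5 x 10^5 CFU/ml. Compounds dissolved in DMSO, twofold serial dilutions made in sterile distilled water. Incubated at 35°C for 24 h. MIC (µg/ml) taken as the lowest concentration with no visible turbidity by unaided eye. Ciprofloxacin as positive control. Three replicates, mean ± SD.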

[2] = tested on: Bacillus subtilis; experiment: Antibacterial activity against Bacillus subtilis MTCC 121 after 24 hrs by broth microdilution method; assay type: functional; settings: MTCC 121, 24 h; in short: as §1
[3] = tested on: Plasmodium falciparum; experiment: Antimalarial activity against chloroquine-resistant Plasmodium falciparum RKL-9 schizont infected in RBC measured after 24 to 30 hrs hrs by giemsa staining based light microscopic method; assay type: functional
In short: (§2)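 Asynchronous cultures synchronised to rings with 5% aqueous sorbitol, other stages removed by centrifugation; parasitemia about 1% in fresh washed RBCs. Compounds dissolved in DMSO, diluted in RPMI-1640, tested at several concentrations in triplicate; drug-free wells as control. Incubation 37°C in CO2 for 24-30 h until schizont maturation; methanol-fixed Giemsa smears counted under oil immersion; % inhibition, IC50 by probit; n=2.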

[4] = tested on: Aspergillus niger; experiment: Antifungal activity against Aspergillus niger MTCC 8189 after 48 hrs by broth microdilution method; assay type: functional; settings: MTCC 8189, 48 h
In short: (§3)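 Fungi grown in Sabouraud liquid medium, inoculum 0.5–2.5 x 10^3 CFU/ml. Broth microdilution per NCCLS using twofold serial dilutions in sterile water from DMSO solutions. Incubated at 35°C for 48 h. MIC (µg/ml) was the lowest concentration with no visible growth by eye. Fluconazole as positive control. Mean ± SD of three replicates.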

[5] = Selectivity index, ratio of IC50 for human HepG2 cells to IC50 for chloroquine-resistant Plasmodium falciparum RKL-9 schizont infected in RBC; assay type: toxicity; settings: read-out: Ratio IC50
In short: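 HepG2 in RPMI 1640 with 10% FCS, 5 x 10^2 cells/well, serial dilutions (DMSO stocks) added after 1 h; 7 days at 37°C, 5% CO2; MTT 4 h, formazan in ethanol, absorbance 570 nm; IC50 by non-linear regression, one experiment in duplicate. Index = HepG2 IC50 / RKL-9 antiplasmodial IC50.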

[6] = Inhibition of beta-hematin formation assessed as reduction in acetate buffer-initiated hemozoin formation after 18 hrs by spectrophotometric method relative to control; set-up: concentration or dose not given beside the values; settings: concentration not given here
In short: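 Colorimetric β-hematin assay after Ncokazi and Egan. Haemin chloride in DMSO, with compounds at 0.12–5 molar equivalents to haemin and DMSO as control. Reaction started with acetate buffer pH 5.0 and run 18 h at 37°C. Pellet then washed with DMSO to remove unreacted haematin. % inhibition computed from test versus control absorbance. Duplicate determinations.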

[7] = tested on: Candida albicans; experiment: Antifungal activity against Candida albicans MTCC 227 after 48 hrs by broth microdilution method; assay type: functional; settings: MTCC 227, 48 h; in short: as §3
[8] = tested on: Pseudomonas aeruginosa; experiment: Antibacterial activity against Pseudomonas aeruginosa MTCC 741 after 24 hrs by broth microdilution method; assay type: functional; settings: MTCC 741, 24 h; in short: as §1
[9] = tested on: Staphylococcus aureus; experiment: Antibacterial activity against Staphylococcus aureus MTCC 3160 after 24 hrs by broth microdilution method; assay type: functional; settings: MTCC 3160, 24 h; in short: as §1
[10] = tested on: Plasmodium falciparum; experiment: Antimalarial activity against chloroquine-sensitive Plasmodium falciparum MRC-2 schizont infected in RBC measured after 24 to 30 hrs hrs by giemsa staining based light microscopic method; assay type: functional; in short: as §2
[11] = tested on: HepG2; experiment: Cytotoxicity against human HepG2 cells assessed as reduction in cell viability after 7 days by MTT assay; assay type: cell-based; settings: HepG2, 168 h
In short: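 HepG2 cells maintained in RPMI 1640 with 10% FCS. Seeded at 5 x 10^2 cells per well and pre-incubated 1 h at 37°C, 5% CO2. Serial dilutions from DMSO stocks added, with medium and DMSO solvent controls. Cells incubated seven days, then MTT (5 mg/ml) added for 4 h. Formazan dissolved in ethanol, A570 read. IC50 by non-linear regression of % growth against log concentration.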

Structure (SMILES) | MIC [1] [µg/mL] | MIC [2] [µg/mL] | IC50 [3] [nM] | MIC [4] [µg/mL] | selectivity ratio [5] | inhibition [6] [%] | MIC [7] [µg/mL] | MIC [8] [µg/mL] | MIC [9] [µg/mL] | IC50 [10] [nM] | IC50 [11] [nM]
O=C(c1cccnc1)N1N=C(c2ccc(O)cc2)CC1c1ccc(OCc2ccccc2)cc1 (configuration not stated) | 25 (≈ 55.6 µM) | 50 (≈ 111 µM) | 2550 | 12.5 (≈ 27.8 µM) | 4.48 | < 5 | 3.25 (≈ 7.23 µM) | 12.5 (≈ 27.8 µM) | 50 (≈ 111 µM) | 214 | 11400
CC(C)c1ccccc1C1CC(c2ccc(O)cc2)=NN1C(=O)c1cccnc1 (configuration not stated) | 3.25 (≈ 8.43 µM) | 12.5 (≈ 32.4 µM) | 1650 | 25 (≈ 64.9 µM) | 30.1 | 57 | 50 (≈ 130 µM) | 12.5 (≈ 32.4 µM) | 25 (≈ 64.9 µM) | 110 | 49700
CCCc1ccc(C2CC(c3ccc(O)cc3)=NN2C(=O)c2cccnc2)cc1 (configuration not stated) | 12.5 (≈ 32.4 µM) | 50 (≈ 130 µM) | 192 | 25 (≈ 64.9 µM) | 216 | 81 | 25 (≈ 64.9 µM) | 12.5 (≈ 32.4 µM) | 12.5 (≈ 32.4 µM) | 22 | 41600
CC(C)c1ccc(C2CC(c3ccc(O)cc3)=NN2C(=O)c2cccnc2)cc1 (configuration not stated) | 3.25 (≈ 8.43 µM) | 50 (≈ 130 µM) | 465 | 25 (≈ 64.9 µM) | 83.3 | 48 | 12.5 (≈ 32.4 µM) | 12.5 (≈ 32.4 µM) | 12.5 (≈ 32.4 µM) | 34 | 38700
Cc1cc(C)c(C2CC(c3ccc(O)cc3)=NN2C(=O)c2cccnc2)c(C)c1 (configuration not stated) | 6.5 (≈ 16.9 µM) | 12.5 (≈ 32.4 µM) | 544 | 25 (≈ 64.9 µM) | 100 | 67 | 50 (≈ 130 µM) | 6.5 (≈ 16.9 µM) | 12.5 (≈ 32.4 µM) | 94 | 54500
CCc1ccccc1C1CC(c2ccc(O)cc2)=NN1C(=O)c1cccnc1 (configuration not stated) | 12.5 (≈ 33.7 µM) | 50 (≈ 135 µM) | 471 | 50 (≈ 135 µM) | 75.1 | 53 | 100 (≈ 269 µM) | 25 (≈ 67.3 µM) | 50 (≈ 135 µM) | 81 | 35400
COc1ccc(C2CC(c3ccc(O)cc3)=NN2C(=O)c2cccnc2)cc1OC (configuration not stated) | 50 (≈ 124 µM) | 50 (≈ 124 µM) | 251 | 6.5 (≈ 16.1 µM) | 213 | 89 | 75 (≈ 186 µM) | 25 (≈ 62 µM) | 50 (≈ 124 µM) | 30 | 53600
O=C(c1cccnc1)N1N=C(c2ccc(O)cc2)CC1c1ccc(Br)cc1 (configuration not stated) | 25 (≈ 59.2 µM) | 12.5 (≈ 29.6 µM) | 970 | 25 (≈ 59.2 µM) | 60.5 | 76 | 50 (≈ 118 µM) | 12.5 (≈ 29.6 µM) | 6.5 (≈ 15.4 µM) | 141 | 58700
COc1ccc(C2CC(c3ccc(O)cc3)=NN2C(=O)c2cccnc2)cc1 (configuration not stated) | 25 (≈ 67 µM) | 75 (≈ 201 µM) | 556 | 12.5 (≈ 33.5 µM) | 76.3 | 54 | 50 (≈ 134 µM) | 25 (≈ 67 µM) | 50 (≈ 134 µM) | 59 | 42400
O=C(O)c1cn(C2CC2)c2cc(N3CCNCC3)c(F)cc2c1=O [CIPROFLOXACIN] | 12.5 (≈ 37.7 µM) | 25 (≈ 75.4 µM) | 401 | – | – | – | – | – | – | – | 27000
CCN(CC)CCCC(C)Nc1ccnc2cc(Cl)ccc12 (configuration not stated) | – | – | – | – | – | 87 | – | – | – | – | –
CC(C)Oc1ccc(C2CC(c3ccc(O)cc3)=NN2C(=O)c2cccnc2)cc1 (configuration not stated) | 6.5 (≈ 16.2 µM) | 75 (≈ 187 µM) | 337 | 12.5 (≈ 31.1 µM) | 139 | 78 | 6.5 (≈ 16.2 µM) | 50 (≈ 125 µM) | 50 (≈ 125 µM) | 38 | 45400
O=C(c1cccnc1)N1N=C(c2ccc(O)cc2)CC1c1ccc([N+](=O)[O-])cc1 (configuration not stated) | 6.5 (≈ 16.7 µM) | 12.5 (≈ 32.2 µM) | 2440 | 25 (≈ 64.4 µM) | 7.63 | < 5 | 12.5 (≈ 32.2 µM) | 25 (≈ 64.4 µM) | 6.5 (≈ 16.7 µM) | 1570 | 18600
OC(Cn1cncn1)(Cn1cncn1)c1ccc(F)cc1F [FLUCONAZOLE] | – | – | – | 25 (≈ 81.6 µM) | – | – | 12.5 (≈ 40.8 µM) | – | – | – | –
COc1ccc(OC)c(C2CC(c3ccc(O)cc3)=NN2C(=O)c2cccnc2)c1 (configuration not stated) | 25 (≈ 62 µM) | 25 (≈ 62 µM) | 330 | 12.5 (≈ 31 µM) | 172 | 71 | 75 (≈ 186 µM) | 12.5 (≈ 31 µM) | 25 (≈ 62 µM) | 40 | 56800
O=C(c1cccnc1)N1N=C(c2ccc(O)cc2)CC1c1ccc(F)cc1 (configuration not stated) | 6.5 (≈ 18 µM) | 3.25 (≈ 8.99 µM) | 2900 | 25 (≈ 69.2 µM) | 18.1 | < 5 | 12.5 (≈ 34.6 µM) | 12.5 (≈ 34.6 µM) | 12.5 (≈ 34.6 µM) | 2500 | 52400
O=C(c1cccnc1)N1N=C(c2ccc(O)cc2)CC1c1ccccc1Cl (configuration not stated) | 50 (≈ 132 µM) | 12.5 (≈ 33.1 µM) | 2330 | 3.25 (≈ 8.6 µM) | 20.5 | 31 | 6.5 (≈ 17.2 µM) | 3.25 (≈ 8.6 µM) | 75 (≈ 199 µM) | 240 | 47700
COc1ccc(C2CC(c3ccc(O)cc3)=NN2C(=O)c2cccnc2)cc1C (configuration not stated) | 12.5 (≈ 32.3 µM) | 25 (≈ 64.5 µM) | 779 | 25 (≈ 64.5 µM) | 57.5 | 66 | 50 (≈ 129 µM) | 6.5 (≈ 16.8 µM) | 25 (≈ 64.5 µM) | 63 | 44800
